# Data from ChEMBL document CHEMBL1132613 (J Med Chem, 1999).
# Where “and” joins values, the source holds several entries; their conditions need not be identical. Equal entries are not always repeated.
# Columns and labels:
# [1] = molecular target: T1, 5-hydroxytryptamine receptor 1A (Rattus norvegicus, UniProt P19327); experiment: Compound was tested for the displacement of [3H]-8-OH- DPAT from rat brain 5-hydroxytryptamine 1A receptor
# T1 sequence (P19327 whole entry): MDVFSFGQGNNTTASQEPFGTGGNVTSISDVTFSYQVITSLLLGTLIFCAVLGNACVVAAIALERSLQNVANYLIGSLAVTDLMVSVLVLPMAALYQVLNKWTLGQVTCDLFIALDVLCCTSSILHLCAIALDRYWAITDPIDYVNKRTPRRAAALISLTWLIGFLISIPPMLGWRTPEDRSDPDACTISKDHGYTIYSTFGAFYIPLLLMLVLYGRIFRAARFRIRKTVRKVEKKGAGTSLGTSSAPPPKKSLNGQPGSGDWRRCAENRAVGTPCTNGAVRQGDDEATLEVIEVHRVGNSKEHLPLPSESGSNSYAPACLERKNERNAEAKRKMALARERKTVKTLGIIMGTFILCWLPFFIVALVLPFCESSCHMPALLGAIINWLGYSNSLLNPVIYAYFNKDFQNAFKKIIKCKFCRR
# Procedure, shortened: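 Pooled rat hippocampal membranes were preincubated at 37 °C. Buffer was 50 mM Tris HCl pH 7.4 with 0.5 mM Na2EDTA, 10 mM MgCl2, 0.1% Na ascorbate and pargyline. 200–400 μg protein was incubated with [3H]-8-OH-DPAT for 15 min at 37 °C, then GF/C filtered and scintillation counted. Nonspecific binding was defined with 10 μM 5-HT. Triplicate tubes.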
# [2] = molecular target: 5-hydroxytryptamine receptor 2A (Homo sapiens, UniProt P28223); experiment: Compound was tested for the displacement of [125I]DOI from cloned human 5-hydroxytryptamine 2A receptor
# Procedure, shortened: (§1)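 Membranes from AV12 hamster fibroblasts stably expressing human 5-HT2A or 5-HT2C. [125I]DOI was about 0.07–0.15 nM final. Buffer was 50 mM Tris-HCl pH 7.4 with 10 μM pargyline, 9.75 mM MgCl2, 0.5 mM Na2-EDTA and 0.1% Na ascorbate. Incubation was 30 min at 37 °C with about 40 μg protein (2A) or 30 μg (2C). Nonspecific binding used 1 μM ketanserin (2A) or 10 μM mianserin (2C). Read by gamma counting; sigmoid nonlinear regression.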
# [3] = molecular target: T2, 5-hydroxytryptamine receptor 2C (Homo sapiens, UniProt P28335); experiment: Compound was tested for the displacement of [125I]DOI from cloned human 5-hydroxytryptamine 2C receptor; procedure, shortened: as §1
# T2 sequence (P28335 whole entry): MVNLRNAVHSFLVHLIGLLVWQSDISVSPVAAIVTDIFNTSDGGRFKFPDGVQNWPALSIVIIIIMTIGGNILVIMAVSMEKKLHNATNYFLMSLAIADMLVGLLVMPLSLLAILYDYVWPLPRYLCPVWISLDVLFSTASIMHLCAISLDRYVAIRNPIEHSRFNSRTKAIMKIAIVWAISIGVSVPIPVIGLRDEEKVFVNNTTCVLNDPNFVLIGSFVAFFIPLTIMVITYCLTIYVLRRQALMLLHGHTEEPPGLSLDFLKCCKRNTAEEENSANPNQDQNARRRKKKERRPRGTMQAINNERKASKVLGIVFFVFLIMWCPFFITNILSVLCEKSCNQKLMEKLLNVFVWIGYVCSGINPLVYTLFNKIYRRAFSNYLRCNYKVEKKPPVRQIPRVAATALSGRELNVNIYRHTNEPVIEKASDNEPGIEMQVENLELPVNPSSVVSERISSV
# [4] = molecular target: 5-hydroxytryptamine receptor 2B (Homo sapiens, UniProt P41595); experiment: Compound was tested for the displacement of [3H]5-HT from cloned human 5-hydroxytryptamine 2B receptor
# Procedure, shortened: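 Membranes from AV12 cells stably expressing human 5-HT2B, 100–150 μg protein. [3H]-5-HT was about 2 nM (1.7–2.5 nM) final. Buffer was 50 mM Tris pH 7.4 with 3 mM CaCl2, 10 μM pargyline and 0.1% ascorbic acid. Drug dilutions spanned 6 log units. Incubation was 15 min at 37 °C. Nonspecific binding used 10 μM 5-HT or 1-NP. PEI-soaked GF/B filtration, scintillation counting, triplicate, sigmoid nonlinear regression.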
# Rattus norvegicus [5] = experiment: Percentage of animals failing to emit 50 lever presses within 15 min in DOI trained rats at a compound dose of 16 mg/kg; type: functional
# Procedure, shortened: (§2)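 Male Sprague–Dawley rats (200–220 g) in a two-lever, FR50 food-reinforced task. Rats were trained to discriminate saline from LSD tartrate (0.08 mg/kg), DOI HCl (0.4 mg/kg) or LY293284 (0.025 mg/kg) in 15-min sessions. %SDL is the share of rats making over 80% of presses on the drug lever. %D is the share failing to make 50 presses within 15 min. ED50 by Litchfield–Wilcoxon log-probit.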
# Rattus norvegicus [6] = experiment: Percentage of animals failing to emit 50 lever presses within 15 min in DOI trained rats at a compound dose of 4 mg/kg; type: functional; procedure, shortened: as §2
# Rattus norvegicus [7] = experiment: Percentage of animals failing to emit 50 lever presses within 15 min in DOI trained rats at a compound dose of 8 mg/kg; type: functional; procedure, shortened: as §2
# Rattus norvegicus [8] = experiment: Percentage of animals failing to emit 50 lever presses within 15 min in LSD trained rats at a compound dose of 16 mg/kg; type: functional; procedure, shortened: as §2
# Rattus norvegicus [9] = experiment: Percentage of animals failing to emit 50 lever presses within 15 min in LSD trained rats at a compound dose of 2.0 mg/kg; type: functional; procedure, shortened: as §2
# Rattus norvegicus [10] = experiment: Percentage of animals failing to emit 50 lever presses within 15 min in LSD trained rats at a compound dose of 4.0 mg/kg; type: functional
# Procedure, shortened: (§3)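 Two-lever drug discrimination in male Sprague–Dawley rats (200–220 g at start), trained against saline on LSD tartrate (0.08 mg/kg), DOI HCl (0.4 mg/kg) or LY293284 (0.025 mg/kg). FR50 food-pellet reinforcement, levers counterbalanced, 15-min sessions at 22–24 °C. %D is the share of tested rats not completing 50 lever presses within 15 min.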
# Rattus norvegicus [11] = experiment: Percentage of animals failing to emit 50 lever presses within 15 min in LSD trained rats at a compound dose of 8.0 mg/kg; type: functional; procedure, shortened: as §3
# Rattus norvegicus [12] = experiment: Percentage of animals failing to emit 50 lever presses within 15 min in […] trained rats at a compound dose of 16 mg/kg; type: functional; procedure, shortened: as §3
# Rattus norvegicus [13] = experiment: Percentage of animals failing to emit 50 lever presses within 15 min in […] trained rats at a compound dose of 2 mg/kg; type: functional; procedure, shortened: as §3
# Rattus norvegicus [14] = experiment: Percentage of animals failing to emit 50 lever presses within 15 min in […] trained rats at a compound dose of 4 mg/kg; type: functional; procedure, shortened: as §3
# Rattus norvegicus [15] = experiment: Percentage of animals emitting >80% of lever presses in DOI trained rats at a compound dose of 12.6 uM/Kg; type: functional; procedure, shortened: as §2
# Rattus norvegicus [16] = experiment: Percentage of animals emitting >80% of lever presses in DOI trained rats at a compound dose of 25.3 uM/Kg; type: functional; procedure, shortened: as §2
# Rattus norvegicus [17] = experiment: Percentage of animals emitting >80% of lever presses in DOI trained rats at a compound dose of 50.6 uM/Kg; type: functional; procedure, shortened: as §2
# Rattus norvegicus [18] = experiment: Percentage of animals emitting >80% of lever presses in LSD trained rats at a compound dose of 25.3 uM/Kg; type: functional; procedure, shortened: as §2
# Rattus norvegicus [19] = experiment: Percentage of animals emitting >80% of lever presses in LSD trained rats at a compound dose of 50.6 uM/Kg; type: functional; procedure, shortened: as §2
# Rattus norvegicus [20] = experiment: Percentage of animals emitting >80% of lever presses in LSD trained rats at a compound dose of 6.32 uM/Kg; type: functional; procedure, shortened: as §2
# Rattus norvegicus [21] = experiment: Percentage of animals emitting >80% of lever presses in […] trained rats at a compound dose of 12.6 uM/Kg; type: functional; procedure, shortened: as §2
# Rattus norvegicus [22] = experiment: Percentage of animals emitting >80% of lever presses in […] trained rats at a compound dose of 25.3 uM/Kg; type: functional; procedure, shortened: as §2
# Rattus norvegicus [23] = experiment: Percentage of animals emitting >80% of lever presses in […] trained rats at a compound dose of 50.6 uM/Kg; type: functional; procedure, shortened: as §2
# Rattus norvegicus [24] = experiment: Percentage of animals emitting >80% of lever presses in […] trained rats at a compound dose of 6.32 uM/Kg; type: functional; procedure, shortened: as §2
# Rattus norvegicus [25] = experiment: Percentage of animals emitting >80% of lever presses in LSD trained rats at a compound dose of 12.6 uM/Kg; type: functional; procedure, shortened: as §2
# Rattus norvegicus [26] = experiment: Percentage of animals failing to emit 50 lever presses within 15 min in […] trained rats at a compound dose of 8 mg/kg; type: functional; procedure, shortened: as §3
# [27] = molecular target: 5-hydroxytryptamine receptor 2A (Rattus norvegicus) (UniProt P14842); experiment: Efficacy against 5-hydroxytryptamine 2A receptor; type: functional
# Rattus norvegicus [28] = experiment: Percentage of animals failing to emit 50 lever presses within 15 min in at 0.01 mg/kg dose; type: functional; procedure, shortened: as §3
# Rattus norvegicus [29] = experiment: Percentage of animals failing to emit 50 lever presses within 15 min in rats at 0.02 mg/kg dose; type: functional; procedure, shortened: as §3
# Rattus norvegicus [30] = experiment: Percentage of animals failing to emit 50 lever presses within 15 min in rats at 0.04 mg/kg dose; type: functional; procedure, shortened: as §3
# Rattus norvegicus [31] = experiment: Percentage of animals failing to emit 50 lever presses within 15 min in rats at 0.08 mg/kg dose; type: functional; procedure, shortened: as §3
# Rattus norvegicus [32] = experiment: Percentage of animals emitting >80% of lever presses in rats at 0.01 mg/kg dose; type: functional; procedure, shortened: as §2
# Rattus norvegicus [33] = experiment: Percentage of animals emitting >80% of lever presses in rats at 0.02 mg/kg dose; type: functional; procedure, shortened: as §2
# Rattus norvegicus [34] = experiment: Percentage of animals emitting >80% of lever presses in rats at 0.04 mg/kg dose; type: functional; procedure, shortened: as §2
# Rattus norvegicus [35] = experiment: Percentage of animals emitting >80% of lever presses in rats at 0.08 mg/kg dose; type: functional; procedure, shortened: as §2
# Chain of 5-hydroxytryptamine receptor 2A (Rattus norvegicus) (P14842 whole entry): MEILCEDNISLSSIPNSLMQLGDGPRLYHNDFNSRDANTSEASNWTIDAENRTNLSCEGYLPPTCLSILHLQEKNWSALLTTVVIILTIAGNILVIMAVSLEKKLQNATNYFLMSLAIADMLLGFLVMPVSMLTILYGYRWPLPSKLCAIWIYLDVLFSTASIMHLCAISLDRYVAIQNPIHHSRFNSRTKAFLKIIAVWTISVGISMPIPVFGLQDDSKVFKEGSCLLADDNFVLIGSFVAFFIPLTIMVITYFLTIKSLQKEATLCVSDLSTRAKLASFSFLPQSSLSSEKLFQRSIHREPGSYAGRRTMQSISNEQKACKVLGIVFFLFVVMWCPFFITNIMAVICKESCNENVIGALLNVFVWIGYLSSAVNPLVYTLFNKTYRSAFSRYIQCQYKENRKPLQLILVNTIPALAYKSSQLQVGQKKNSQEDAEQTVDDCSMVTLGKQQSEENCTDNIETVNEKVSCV
# Chain of 5-hydroxytryptamine receptor 2A (P28223 whole entry): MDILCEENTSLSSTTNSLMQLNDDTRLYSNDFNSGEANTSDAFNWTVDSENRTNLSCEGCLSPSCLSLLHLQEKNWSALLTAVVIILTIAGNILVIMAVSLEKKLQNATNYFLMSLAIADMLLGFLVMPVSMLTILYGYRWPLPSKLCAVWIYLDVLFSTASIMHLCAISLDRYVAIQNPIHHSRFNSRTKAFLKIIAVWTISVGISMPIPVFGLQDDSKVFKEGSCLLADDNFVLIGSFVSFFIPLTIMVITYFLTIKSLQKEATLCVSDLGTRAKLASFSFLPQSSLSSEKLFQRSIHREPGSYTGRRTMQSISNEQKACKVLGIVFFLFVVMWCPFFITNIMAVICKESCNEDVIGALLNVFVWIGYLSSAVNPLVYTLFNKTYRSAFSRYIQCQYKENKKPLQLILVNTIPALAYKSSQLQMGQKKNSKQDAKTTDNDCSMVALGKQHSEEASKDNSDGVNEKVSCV
# Chain of 5-hydroxytryptamine receptor 2B (P41595 whole entry): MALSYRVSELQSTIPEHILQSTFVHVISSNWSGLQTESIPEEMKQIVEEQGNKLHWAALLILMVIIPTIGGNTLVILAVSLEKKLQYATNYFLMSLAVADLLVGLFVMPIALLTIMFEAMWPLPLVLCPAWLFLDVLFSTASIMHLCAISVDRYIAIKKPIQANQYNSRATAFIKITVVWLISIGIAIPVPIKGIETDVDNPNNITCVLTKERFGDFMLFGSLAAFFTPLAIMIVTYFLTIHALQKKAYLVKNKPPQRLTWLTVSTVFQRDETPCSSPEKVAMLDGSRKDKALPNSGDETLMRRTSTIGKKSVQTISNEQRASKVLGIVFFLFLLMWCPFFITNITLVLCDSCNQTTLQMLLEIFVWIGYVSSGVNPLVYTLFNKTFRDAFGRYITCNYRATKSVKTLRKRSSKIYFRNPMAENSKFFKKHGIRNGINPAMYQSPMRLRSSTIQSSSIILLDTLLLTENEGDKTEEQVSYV
smiles,measurement,setting,value
CN(C)CCc1c[nH]c2ccsc12,Ki,[1],76 nM
same,Ki,[2],276 nM
same,Ki,[3],64 nM
same,Ki,[4],214 nM
same,D,Rattus norvegicus [5],62.5%
same,D,Rattus norvegicus [6],11%
same,D,Rattus norvegicus [7],78%
same,D,Rattus norvegicus [8],62.5%
same,D,Rattus norvegicus [9],25%
same,D,Rattus norvegicus [10],22%
same,D,Rattus norvegicus [11],36%
same,D,Rattus norvegicus [12],0%
same,D,Rattus norvegicus [13],8%
same,D,Rattus norvegicus [14],30%
same,SDL,Rattus norvegicus [15],37.5%
same,SDL,Rattus norvegicus [16],0%
same,SDL,Rattus norvegicus [17],0%
same,SDL,Rattus norvegicus [18],12.5%
same,SDL,Rattus norvegicus [19],0%
same,SDL,Rattus norvegicus [20],0%
same,SDL,Rattus norvegicus [21],57%
same,SDL,Rattus norvegicus [22],71%
same,SDL,Rattus norvegicus [23],83%
same,SDL,Rattus norvegicus [24],50%
same,SDL,Rattus norvegicus [25],43%
same,D,Rattus norvegicus [26],22%
CCN(CC)C(=O)[C@@H]1C=C2c3cccc4[nH]cc(c34)C[C@H]2N(C)C1 [LYSERGIDE],ED50,[27],0.037 µmol.kg-1 and 0.016 mg/kg
same,D,Rattus norvegicus [28],0%
same,D,Rattus norvegicus [29],7%
same,D,Rattus norvegicus [30],0%
same,D,Rattus norvegicus [31],0%
same,SDL,Rattus norvegicus [32],31%
same,SDL,Rattus norvegicus [33],62%
same,SDL,Rattus norvegicus [34],81%
same,SDL,Rattus norvegicus [35],100%
